HSP90 refold inh = HSP90 refolding inhibition in rabbit reticulocyte lysate; luciferase refolding luminescence, 3 h; inhibition, % at 5.6 µM; 290,000 compounds, 0.91% hits; AID 1789;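 active means inhibition above the screen-wide mean plus 3 SD, computed separately per campaign, cut at about 16% in these data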;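 further: 0% = DMSO wells and 100% = 60 µM geldanamycin wells; inhibitors lower the luminescence because luciferase stays unfolded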
FLuc inh counter = Photinus pyralis luciferase inhibition counter-screen | 200,000 compounds, 1.5% hits | ATPLite firefly luciferase biochemical luminescence, 10 min | P08659 | inhibition, % at 10 µM;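 active means inhibition above about 50% when tested at 10 µM, limit read from the data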
Target sequence (P08659 whole entry, looked up): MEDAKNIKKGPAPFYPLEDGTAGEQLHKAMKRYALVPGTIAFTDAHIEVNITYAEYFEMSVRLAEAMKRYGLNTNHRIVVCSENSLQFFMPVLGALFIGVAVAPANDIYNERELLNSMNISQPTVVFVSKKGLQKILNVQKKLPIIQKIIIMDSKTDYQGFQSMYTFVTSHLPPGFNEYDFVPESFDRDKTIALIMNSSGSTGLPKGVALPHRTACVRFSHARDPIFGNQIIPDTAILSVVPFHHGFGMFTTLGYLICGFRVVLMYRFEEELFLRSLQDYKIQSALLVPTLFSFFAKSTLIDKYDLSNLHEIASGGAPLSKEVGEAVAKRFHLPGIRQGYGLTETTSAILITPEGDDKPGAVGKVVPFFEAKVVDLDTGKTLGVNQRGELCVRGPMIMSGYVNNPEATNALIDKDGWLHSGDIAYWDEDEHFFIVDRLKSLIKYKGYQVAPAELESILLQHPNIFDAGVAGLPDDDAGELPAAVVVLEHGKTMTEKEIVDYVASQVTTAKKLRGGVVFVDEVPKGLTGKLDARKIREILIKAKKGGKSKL
C8 TRAIL sens = caspase-8 TRAIL sensitization | 360,000 compounds, 1% hits | AID 624354 | inhibition (viability loss, TRAIL sensitization), % at 10 µM | NB7+C8 cells + TRAIL, ATPlite viability luminescence;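 active means compounds causing at least 50% loss of cell viability in the single-dose screen, relative to plate controls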
PPC-1+TRAIL kill = PPC-1 cancer cell killing with TRAIL present | 220,000 compounds, 0.41% hits | PPC-1 cells + TRAIL, ATPLite viability luminescence | AID 1443 | cell killing (% activity), % at 4 µM or 5 µM;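 active means cell killing above 50% in the first pass at 4 µM, then a duplicate retest at 5 µM averaging 50% or more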;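 further: plate controls were cells with TRAIL plus DMSO for no effect and medium-only wells lacking cells for full effect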
FLuc stim CS = firefly luciferase counter-screen for stimulation assays | P08659 | ATPlite luciferase biochemical, luminescence, 10 min; 0 = ATP-free wells, 1 = DMSO control | activation factor at 10 µM | 200,000 tested, under 10 active | AID 1027;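 active means luciferase activation factor, scaled between plate controls, of at least 2 with compound at 10 µM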
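test system = cell-free luciferase reagent | medium = PBS as buffer for the ATP substrate | dosing = test compounds dosed from 2 mM stocks in 100% DMSO | incubation = 10 min at ambient temperature | detection = luminescence measurement of luciferase light output | benchmarks = low control with PBS replacing ATP, high control enzyme plus ATP without compound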
STAT3 inh = inhibitors of IL-6 induced STAT3 signaling; U3A cells, IL-6 STAT3-luciferase reporter, luminescence; host cell line lacks STAT1; inhibition, % at 5.5 µM; 190,000 compounds, 0.89% hits; AID 862;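 active means inhibition above the mean inhibition across all screened compounds plus 3 SD, cut at about 44% in these data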;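 further: 0% = DMSO only wells and 100% = 100 µM nifuroxazide control wells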
* marks the source's active call; other numbers are inactive results; x = no result shown. A selection: hits, their analogues and other compounds. The true share with any hit is near 2.2%.

SMILES | HSP90 refold inh | FLuc inh counter | C8 TRAIL sens | PPC-1+TRAIL kill | FLuc stim CS | STAT3 inh
COc1ccc(OC)c(/C=C/C(=O)c2ccc3c(c2)OCCO3)c1 | -0.2 | x | 65.3* | x | x | x
O=C1NC(c2ccc3c(c2)OCO3)Nc2ccccc21 (configuration not stated) | -0.5 | -5.8 | 26.5 | 70.9* | 1.1 | 12.5
Cc1ccccc1Oc1ccc2c(c1)[C@@H]1C[C@H](N(C)C(=O)c3cccnc3)[C@H]([C@H](C)O)C(=O)N1CC2 | x | x | -5.9 | x | x | x
CN1CCC(N(C)S(=O)(=O)c2ccc(NC(=O)COc3cccc(C(F)(F)F)c3)cc2)CC1 | x | x | 9.6 | x | x | x
Cc1cccc(C)c1NC(=O)C1c2ccccc2OCC(=O)N1CCCN1CCOCC1 (configuration not stated) | x | x | 2.2 | x | x | x
CCOC(=O)c1cc(-c2ccccc2)n(CC2CC(c3ccc(OC)cc3)=NO2)n1 (configuration not stated) | -2.6 | x | -6.1 | x | x | x
Cc1cccc(C(=O)Nc2ccc(NC(=O)c3cccc(C)c3)cc2)c1 | x | x | 25.4 | x | x | x
O=S(=O)(c1ccc2c(c1)OCCO2)N1CCN(c2ncnc3sccc23)CC1 | 1.5 | 1.8 | 34.1 | 32.2 | 1 | 60.7*
Cc1ccc(Nc2nc(CSc3nnc(-c4cccnc4)n3-c3ccccc3C)cs2)cc1 | -1.6 | 0.7 | 9.1 | 24.1 | 1 | -8.4
C/C(=N\NC(=O)c1c(Br)c(C)nn1C)c1cccc(NC(=O)c2ccccc2F)c1 | -1.8 | 4.9 | 10.0 | -26.9 | 1 | 18.2
Cc1ccc(-c2cc3onc(-c4ccccc4)c3c(=O)n2C)cc1 | x | x | 77.6* | x | x | x
COC(=O)c1ccc(/C=C(\C#N)c2ccccn2)cc1 | -5.3 | 73.1* | 52.2* | 43.2 | 0.3 | -3.3
Cc1ccc(Nc2nc(CSc3nnnn3C)cs2)cc1 | 0.9 | 61.5* | 50.6* | 29.8 | 0.4 | 16.2
C#CCN(C[C@@H]1[C@@H](OC(=O)NCC2CCCCC2)[C@@H](OC(=O)NCC2CCCCC2)Cn2c(=O)ccc(=O)n21)S(=O)(=O)c1ccc(C)cc1 | x | x | 92.8* | x | x | x
COc1cc(/C=C2/C(=O)c3cccc([N+](=O)[O-])c3C2=O)c(Br)cc1O | -0.6 | 63.9* | 19.5 | 9.6 | 0.4 | -6.4
Cc1ccc(-c2nc(-c3cccnc3)sc2CC(=O)Nc2ccc3nc(C)sc3c2)cc1 | 4.9 | -3.6 | 22.7 | 4.8 | 1 | 2.5
O=C(Nc1ccc(NC(=O)c2ccc3c(c2)OCCO3)cc1)c1ccccc1 | 2.2 | x | 32.1 | x | x | x
Cc1nonc1C(=O)N/N=C/c1ccncc1 | 2.7 | -0.6 | -7.2 | 2.1 | 1 | 5.9
O=C(CN1CCN(Cc2ccccc2)CC1)N/N=C/c1c[nH]c2ccccc12 | 4.3 | -1.1 | 8.2 | -2.7 | 1 | 8.0
CCS(=O)(=O)c1ccc(C=NNc2nc3ccccc3o2)cc1 | x | x | 2.3 | x | x | x
CC1CCc2c(sc3nc(C(C)(C)C)nc(N4CCN(C(=O)CCl)CC4)c23)C1 (configuration not stated) | 4.5 | x | 94.3* | x | x | x
N#Cc1c(/N=C/c2ccc(Br)s2)sc2c1CCC2 | 5.0 | 18.2 | -8.2 | 2.3 | 0.8 | 1.7
CC1=C(SCc2ccccc2)C(=O)c2ccccc2C1=O | x | x | 51.5* | x | x | x
Cc1cc(C(=O)COC(=O)c2ccc(O)cc2)c(C)n1CC(F)(F)F | x | x | 3.2 | x | x | x
Cc1[nH]n(-c2cccc(Cl)c2)c(=O)c1C=NCc1ccco1 | 0.9 | 65.2* | 7.6 | -0.1 | 0.3 | 29.3
SMILES | HSP90 refold inh | FLuc inh counter | C8 TRAIL sens | PPC-1+TRAIL kill | FLuc stim CS | STAT3 inh
COc1ccc(-c2cc(=O)n(CCC#N)[nH]2)cc1 | 64.6* | -9.6 | -13.2 | 13.6 | 1.1 | -4.9
CCCC(=O)Nc1nc(-c2ccc3c(c2)CCN3S(C)(=O)=O)cs1 | -3.0 | 0.0 | 14.7 | 5.4 | 1 | 27.8
O=C(COC(=O)c1ccc(O)cc1O)Nc1ncc(Cl)cc1Cl | x | x | -0.4 | x | x | x
O=C(ONc1ccc(N=NC(=O)c2ccccc2O)cc1)c1ccccc1 | -3.3 | 28.8 | 29.5 | 25.1 | 0.7 | 13.7
CCc1ccc2oc(C(=O)Nc3cccnc3)c(C)c2c1 | 3.4 | x | 42.0 | x | x | x
COc1cccc(/C=C2/Sc3ccc(C(=O)NCCN4CCCCCC4)cc3NC2=O)c1 | 0.6 | x | 75.4* | x | x | x
Cc1cccc(NC(=O)c2cnc3sccn3c2=O)c1 | 9.4 | 60.4* | 34.6 | 44.1 | 0.4 | x
COc1ccccc1NC(=O)CCCCCN1C(=O)c2cccc([N+](=O)[O-])c2C1=O | -2.3 | x | -18.2 | x | x | x
Cc1ccc(C(=O)Nc2ncc(Cc3ccccc3)s2)o1 | 11.7 | 79.6* | 57.2* | 32.5 | 0.2 | 35.3
Cc1cccc(NC(=S)NNC(=O)c2ccc3c(c2)OCO3)c1 | -2.8 | 79.1* | 50.4* | 48.1 | 0.2 | 11.2
Cc1ccc(OCC(O)CNC2CCCC2)c(C)c1 (configuration not stated) | -1.7 | x | 7.5 | x | x | x
COc1ccc(NC(=O)c2csc(Cc3ccccc3)n2)cc1 | -0.4 | 15.5 | 12.9 | 9.1 | 0.8 | 1.6
CC(=NNC(=O)c1ccncc1)c1ccccc1Cl | x | x | -8.9 | x | x | x
COc1ccc(-n2nc(C(=O)NCC(=O)N3CCN(c4ccccc4F)CC3)c3ccccc3c2=O)cc1 | -0.5 | x | 72.3* | x | x | x
COc1ccc(-c2cn3c(C)c(C(=O)Nc4cc(NC(C)=O)ccc4OC)sc3n2)cc1 | 54.1* | -2.2 | -3.6 | 9.8 | 1 | 15.0
CC(C)CCn1nnnc1CN1CCN(c2ccccc2)CC1 | -2.1 | -0.3 | -1.8 | 2.7 | 1 | 3.0
O=C(Nc1ccc2c(c1)OCO2)c1ccc(Cl)s1 | 1.5 | 60.9* | 21.3 | 14.2 | 0.4 | -16.4
CCOC(=O)N1CCN(Cc2nc3cc(NC(=O)c4cccs4)ccc3n2CC)CC1 | -1.3 | x | 22.9 | x | x | x
COc1ccc(-c2cc3cc4c(cc3cn2)OCO4)cc1 | x | x | 54.5* | x | x | x
CCC(=O)Nc1ccc(NC(=O)c2ccco2)cc1 | -0.3 | 38.3 | 56.6* | 28.9 | 0.6 | 8.5
C/C(=N\Nc1nc(C)cc(-c2ccccc2)n1)c1cccc(N)c1 | -2.8 | x | 51.2* | x | x | x
O=C(CSc1nnc(NC(=O)c2ccccc2)s1)NCC1CCCO1 (configuration not stated) | -1.0 | x | 56.1* | x | x | x
C/C(=N\NC(=O)c1cc(Br)ccc1O)c1cccs1 | -0.5 | 64.7* | 21.2 | 26.1 | 0.4 | 27.4
COc1cccc(C(=O)Nc2cc(C)on2)c1 | x | x | 26.2 | x | x | x
C/C(=C\C(=O)c1ccc(C)cc1)Nc1cccc(O)c1 | -6.0 | 65.4* | 23.8 | 27.0 | 0.3 | 24.0
CCc1ccc2c(c1)C(=O)c1ccccc1C2=O | 2.3 | 36.0 | 11.9 | 24.6 | 0.6 | -48.3
Cc1ccc(-c2cn3nc(C)c(C)nc3n2)cc1 | 1.4 | 75.1* | 32.1 | 28.4 | 0.2 | -4.4
N/C(=N\OC(=O)c1ccc(=O)n(Cc2ccccc2)c1)c1ccccn1 | -1.1 | -4.8 | -8.0 | 5.1 | 1 | -3.5
CCOC(=O)c1ccc2ncc(-c3ccccc3)nc2c1 | -4.0 | 74.3* | 17.5 | 23.6 | 0.3 | 14.4
CCOC(=O)c1c(C)n(C)c2ccc(OC)c(NC(=O)CCN3CCC(Cc4ccccc4)CC3)c12 | 7.8 | x | -11.2 | 2.5 | x | x
